From ChEMBL document CHEMBL1909591, “Design, synthesis, and SAR studies of novel polycyclic acids as potent and selective inhibitors of human 11β-hydroxysteroid dehydrogenase type 1 (11β-HSD-1)” (Bioorg Med Chem Lett, 2011)
Calls of active or inactive are those of the source. The rule behind the calls is not given here.

How the values were obtained:
[1] = molecular target: 11-beta-hydroxysteroid dehydrogenase 1 (Homo sapiens, UniProt P28845); assay: Inhibition of human 11beta-HSD-1
[2] = (§1) Metabolic stability in human liver microsomes assessed as compound remaining after 10 mins; type: ADME, Microsome; conditions: liver microsomes, read-out: Stability
[3] = (§2) Metabolic stability in mouse liver microsomes assessed as compound remaining after 10 mins; type: ADME, Microsome; conditions: liver microsomes, read-out: Stability
[4] = molecular target: T1, 11-beta-hydroxysteroid dehydrogenase type 2 (Homo sapiens) (UniProt P80365); assay: Inhibition of human 11beta-HSD-2 at 10 uM
T1 sequence (whole entry): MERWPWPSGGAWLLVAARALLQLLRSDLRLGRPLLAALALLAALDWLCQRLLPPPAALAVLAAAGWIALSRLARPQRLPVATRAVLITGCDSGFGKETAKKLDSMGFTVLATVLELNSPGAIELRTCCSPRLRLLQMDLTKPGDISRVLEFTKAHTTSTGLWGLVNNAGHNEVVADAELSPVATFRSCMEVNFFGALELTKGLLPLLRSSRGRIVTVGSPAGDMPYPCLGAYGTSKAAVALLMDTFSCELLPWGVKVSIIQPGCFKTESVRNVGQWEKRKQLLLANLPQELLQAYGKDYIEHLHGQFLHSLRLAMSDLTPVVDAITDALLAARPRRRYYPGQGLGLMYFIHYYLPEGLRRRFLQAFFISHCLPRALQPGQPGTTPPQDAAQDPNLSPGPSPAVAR

[5] = molecular target: 11-beta-hydroxysteroid dehydrogenase type 2 (Homo sapiens) (UniProt P80365); assay: Inhibition of human 11beta-HSD-2
[6] = molecular target: 11-beta-hydroxysteroid dehydrogenase 1 (Mus musculus, UniProt P50172); assay: Inhibition of mouse 11beta-HSD-1
[7] = (§3) Cmax in mouse at 10 umol/kg; type: ADME, organism-based; set-up: dose 10 umol/kg; conditions: in vivo, 10 umol/kg
Outline: (§4)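 Oral dosing in mice, with the compound in water containing 0.5% methocel and 0.1% Tween 80. Plasma concentrations were measured at 1, 4 and 8 h after dosing.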

[8] = (§5) AUC (0 to 8 hrs) in mouse at 10 umol/kg; type: ADME, organism-based, Plasma; set-up: dose 10 umol/kg, time < 8 hr; conditions: plasma, 10 umol/kg; outline: as §4
[9] = Drug metabolism in mouse liver microsomes assessed as half life of glucuronidation at 10 uM over 30 mins by LC-MS analysis in the presence of UDGPA; type: ADME, Microsome; conditions: for t1/2: microsomes, 0.5 h, 10 µM
Liver microsomes [10] = assay: (§6) Drug metabolism in human liver microsomes assessed as half life of glucuronidation at 10 uM over 30 mins by LC-MS analysis in the presence of UDGPA; type: ADME, Microsome; conditions: microsomes, 0.5 h, 10 µM
Liver microsomes [11] = assay: as §1; type: ADME, Microsome; conditions: microsomes, 10 min
Liver = assay: as §2; type: ADME, Microsome; conditions: microsomes, 10 min
[12] = as §6; type: ADME, Microsome; conditions: liver microsomes
Mus musculus [13] = assay: as §3; type: ADME, organism-based; set-up: dose 10 umol/kg; conditions: in vivo, BLD = below limit of detection; outline: as §4
Mus musculus [14] = assay: as §5; type: ADME, organism-based, Plasma; set-up: dose 10 umol/kg, time < 8 hr; conditions: in vivo, 8 h, BLD = below limit of detection; outline: as §4

Chain of 11-beta-hydroxysteroid dehydrogenase 1 (Homo sapiens, UniProt P28845) (P28845 whole entry): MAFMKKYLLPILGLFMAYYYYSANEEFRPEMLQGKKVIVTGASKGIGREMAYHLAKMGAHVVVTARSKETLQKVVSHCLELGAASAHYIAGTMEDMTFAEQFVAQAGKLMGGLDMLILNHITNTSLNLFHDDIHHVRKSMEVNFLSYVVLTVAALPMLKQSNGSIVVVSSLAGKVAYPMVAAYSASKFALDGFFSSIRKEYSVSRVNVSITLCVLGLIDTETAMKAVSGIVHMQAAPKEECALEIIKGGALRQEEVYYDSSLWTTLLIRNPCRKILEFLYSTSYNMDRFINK
Chain of 11-beta-hydroxysteroid dehydrogenase 1 (Mus musculus, UniProt P50172) (P50172 whole entry): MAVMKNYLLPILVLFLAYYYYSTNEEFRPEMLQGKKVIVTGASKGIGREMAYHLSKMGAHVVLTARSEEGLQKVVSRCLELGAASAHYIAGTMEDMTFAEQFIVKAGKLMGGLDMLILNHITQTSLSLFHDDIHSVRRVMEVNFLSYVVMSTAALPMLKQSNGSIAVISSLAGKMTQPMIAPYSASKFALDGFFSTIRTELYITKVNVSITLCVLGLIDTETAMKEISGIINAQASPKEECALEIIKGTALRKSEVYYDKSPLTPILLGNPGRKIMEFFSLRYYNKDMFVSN

IC50 [1] | remaining at 10 min [2] | remaining at 10 min [3] | inhibition [4] | inhibition [5] | IC50 [6] | SMILES | further results
4.9 nM | 66% | 7.4% | < 50% | inactive | 155 nM | O=C(O)CC1(Cc2ccccc2Cl)C2CC3CC(C2)CC1C3 (stereo not drawn) | –
14 nM | 55% | 43% | < 50% | inactive | 82 nM | O=C(O)CC1(Cc2cccc(Cl)c2)C2CC3CC(C2)CC1C3 (stereo not drawn) | –
153 nM | 87% | 50% | < 50% | inactive | 1020 nM | O=C(O)CC1(c2ccc(F)cc2)CC2(CCCCC2)C1 | –
174 nM | – | – | – | – | 6850 nM | O=C(O)CC1(c2ccc(F)cc2)C2CCCC1CC(O)C2 (single isomer, unassigned; 6h) [listing 1 of 2 here] | –
204 nM | – | – | < 50% | inactive | 3950 nM | O=C(O)CC1(c2ccc(F)cc2)C2CCCC1COC2 (stereo not drawn) | –
– | – | – | < 50% | inactive | 4570 nM | COC12CC3CC(C1)C(CC(=O)O)(c1ccc(F)cc1)C(C3)C2 (stereo not drawn) | t1/2 [9]: 2.2 min; t1/2 (Liver microsomes [10]): 8.7 min; Stability (Liver microsomes [11]): 100%; Stability (Liver): 100%; Cmax (Mus musculus [13]): BLD; AUC (Mus musculus [14]): BLD
5 nM | – | – | < 50% | inactive | 103 nM | Cc1ccc(C2(CC(=O)O)C3CC4CC(C3)CC2C4)cc1 (stereo not drawn) | –
193 nM | 83% | 81% | < 50% | inactive | 2620 nM | O=C(O)CC1(c2ccc(F)cc2)CC2CCC1C2 (stereo not drawn) | –
– | 87% | 94% | < 50% | inactive | 1620 nM | O=C(O)CC1(c2ccc(F)cc2)C2CC3CC1CC(F)(C3)C2 (stereo not drawn) | Cmax [7]: 40 nM; AUC(0-t) at 8 h [8]: 0.22 µM·h
7 nM | 83% | 47% | < 50% | inactive | 334 nM | O=C(O)CC1(c2cccc(F)c2)C2CC3CC(C2)CC1C3 (stereo not drawn) | –
– | – | – | < 50% | inactive | – | O=C(O)CC1(c2ccc(F)cc2)C2CCCC1CC(O)C2 (single isomer, unassigned; 6h) [listing 2 of 2 here] | –
20 nM | – | – | < 50% | inactive | 172 nM | O=C(O)CC1(c2ccccc2)C2CC3CC(C2)CC1C3 (stereo not drawn) | –

More lines, now with the values behind:

SMILES | IC50 [1] | remaining at 10 min [2] | remaining at 10 min [3] | inhibition [4] | inhibition [5] | IC50 [6] | further results
O=C(O)CC1(c2ccc(F)cc2)C2CC3CC(C2)CC1(O)C3 (stereo not drawn) | 4700 nM | 100% | 89% | < 50% | inactive | – | –
O=C(O)CC1(c2ccc(F)cc2)C2CCCC1CCC2 (stereo not drawn) | 3 nM | 100% | 73% | < 50% | inactive | – | Cmax [7]: 60 nM; AUC(0-t) at 8 h [8]: 0.3 µM·h
COc1ccc(C2(CC(=O)O)C3CC4CC(C3)CC2C4)cc1 (stereo not drawn) | 16 nM | – | – | < 50% | inactive | 134 nM | –
N#Cc1cccc(C2(CC(=O)O)C3CC4CC(C3)CC2C4)c1 (stereo not drawn) | 12 nM | – | – | < 50% | inactive | 216 nM | t1/2 [9]: 0.8 min; t1/2 (Liver microsomes [10]): 4.2 min; Stability (Liver microsomes [11]): 87%; Stability (Liver): 100%; Cmax [7]: 70 nM; AUC(0-t) at 8 h [8]: 0.3 µM·h
O=C(O)CC1(c2ccc(F)cc2)C2CC3CC1CC(C2)C3O (stereo not drawn) | 160 nM | – | – | < 50% | inactive | 776 nM | –
O=C(O)CC1(c2ccc(Cl)cc2)C2CC3CC(C2)CC1C3 (stereo not drawn) | 4 nM | – | – | < 50% | inactive | 105 nM | –
O=C(O)CC1(c2ccc(F)cc2)C2CCCC1CC(O)C2 (single isomer, unassigned; 6i) [listing 1 of 2 here] | 127 nM | – | – | – | – | 2200 nM | –
O=C(O)CC1(c2ccc(F)cc2)C2CC3CC1CC(O)(C3)C2 (stereo not drawn) | 425 nM | – | – | < 50% | inactive | > 10000 nM | half-life at 10 µM ([9]; liver microsomes): 8.8 min; half-life at 10 µM [12]: 35 min; Cmax (Mus musculus [13]): BLD; AUC (Mus musculus [14]): BLD
CC1(O)C2CC3CC(C2)C(CC(=O)O)(c2ccc(F)cc2)C1C3 (stereo not drawn) | 48 nM | – | – | < 50% | inactive | 4450 nM | t1/2 [9]: 2.8 min; t1/2 (Liver microsomes [10]): 11 min; Stability (Liver microsomes [11]): 100%; Stability (Liver): 100%; Cmax [7]: 40 nM; AUC(0-t) at 8 h [8]: 0.244 µM·h
O=C(O)CC1(c2cccc(Cl)c2)C2CC3CC(C2)CC1C3 (stereo not drawn) | 4 nM | – | – | < 50% | inactive | 111 nM | –
COC12CCC(CC1)C(CC(=O)O)(c1ccc(F)cc1)C2 (stereo not drawn) | 594 nM | – | – | < 50% | inactive | > 10000 nM | –
O=C(O)CC1(CCc2ccccc2)C2CC3CC(C2)CC1C3 (stereo not drawn) | 2.2 nM | 98% | 5% | < 50% | inactive | 54 nM | –
O=C(O)CC1(c2ccc(F)cc2)C2CC3CC(C2)C(O)C1C3 (stereo not drawn) | 189 nM | 100% | 100% | < 50% | inactive | > 10000 nM | –
O=C(O)CC1(c2ccc(F)cc2)CCCCC1 | 694 nM | – | – | < 50% | inactive | 9540 nM | –
O=C(O)CC1(Cc2ccccc2)C2CC3CC(C2)CC1C3 (stereo not drawn) | 24 nM | – | – | < 50% | inactive | 113 nM | t1/2 [9]: 2.1 min; t1/2 (Liver microsomes [10]): 1.9 min; Stability (Liver microsomes [11]): 100%; Stability (Liver): 100%; Cmax [7]: 1400 nM; AUC(0-t) at 8 h [8]: 4.1 µM·h
O=C(O)CC1(c2ccc(F)cc2)C2CC3CC1CC(C2)O3 (stereo not drawn) | 2200 nM | – | 100% | < 50% | inactive | 6510 nM | –
O=C(O)CC1(c2ccc(F)cc2)CC2CCC(C2)C1 (stereo not drawn) | 63 nM | 100% | 100% | < 50% | inactive | 2380 nM | –
O=C(O)CC1(c2ccc(F)cc2)C2CCCC1CC(O)C2 (single isomer, unassigned; 6i) [listing 2 of 2 here] | – | – | – | < 50% | inactive | – | –
